Experimental data from ChEMBL document CHEMBL1240306, “Allosteric inhibitors of Bcr-abl-dependent cell proliferation” (Nat Chem Biol, 2006).

Columns and labels:
[1] = molecular target: Tyrosine-protein kinase Fes/Fps (Homo sapiens) (UniProt P07332); assay: Inhibition of human Fes activity at 10 uM by radiometric assay
[2] = Antiproliferative activity against mouse 32D Bcr-abl negative cells assessed as proliferation after 48 hrs by MTT assay
[3] = molecular target: Vascular endothelial growth factor receptor 3 (Homo sapiens) (UniProt P35916); assay: Inhibition of human Flt-4 activity at 10 uM by radiometric assay
[4] = molecular target: Aurora kinase A (Homo sapiens) (UniProt O14965); assay: Inhibition of human aurora-A activity at 10 uM by radiometric assay
[5] = molecular target: cAMP-dependent protein kinase catalytic subunit beta (Homo sapiens) (UniProt P22694); details: 10 uM
[6] = Cytotoxic activity against mouse 32D cells transfected with p210 Bcr-abl; assay type: cell-based
[7] = Antiproliferative activity against mouse BA/F3 Bcr-abl negative cells expressing Tel-PDGFRbeta kinase assessed as proliferation after 48 hrs by MTT assay; assay type: functional, cell-based; details: BaF3, 48 h
Method in brief: (§1)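 Cells seeded at 0.3–0.6 × 10^6/ml in duplicate or triplicate with increasing compound (0.005–10 μM), 37 °C, 5% CO2, 48 h. Viability by MTT dye reduction, expressed as % growth of DMSO-treated cells; IC50 from dose-response curves. Ba/F3 lines carry geneticin selection (1 mg/ml) in RPMI-1640/10% FBS; parental Ba/F3 kept with 10 U/ml murine IL-3.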

[8] = molecular target: Serine/threonine-protein kinase Chk2 (Homo sapiens) (UniProt O96017); assay: Inhibition of human CHK2 activity at 10 uM by radiometric assay
[9] = molecular target: Insulin-like growth factor 1 receptor (Homo sapiens) (UniProt P08069); assay: Inhibition of human IGF-1R activity at 10 uM by radiometric assay
Jurkat = assay: Antiproliferative activity against human Jurkat Bcr-abl negative cells assessed as proliferation after 48 hrs by MTT assay; assay type: functional, cell-based; method in brief: as §1
[10] = molecular target: Platelet-derived growth factor receptor beta (Homo sapiens) (UniProt P09619); assay: Inhibition of human PDGFR-beta activity at 10 uM by radiometric assay
K562 = assay: Antiproliferative activity against human K562 expressing Bcr-abl assessed as proliferation after 48 hrs by MTT assay; assay type: functional, cell-based; details: K562, 48 h; method in brief: as §1
[11] = molecular target: Insulin receptor (Homo sapiens) (UniProt P06213); assay: Inhibition of human IR activity at 10 uM by radiometric assay
[12] = Antiproliferative activity against mouse BA/F3 Bcr-abl negative cells expressing Tel-JAK1 kinase assessed as proliferation after 48 hrs by MTT assay; assay type: functional, cell-based; details: BaF3, 48 h; method in brief: as §1
[13] = Antiproliferative activity against human M07e Bcr-abl negative cells expressing granulocyte-macrophage colony stimulating factor assessed as proliferation after 48 hrs by MTT assay; assay type: functional, cell-based; details: M-07e
Method in brief: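 Human megakaryoblastic Mo7e cells grown in RPMI-1640, 20% FBS, with either 5 ng/ml human GM-CSF or 200 ng/ml stem cell factor (c-kit-driven growth). Compound up to 10 μM, 48 h at 37 °C; viability read by MTT reduction relative to DMSO-treated cells.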

[14] = molecular target: Mitogen-activated protein kinase 1 (Homo sapiens) (UniProt P28482); assay: Inhibition of human MAPK1 activity at 10 uM by radiometric assay
[15] = molecular target: Mast/stem cell growth factor receptor Kit (Homo sapiens) (UniProt P10721); assay: Inhibition of human c-kit activity at 10 uM by radiometric assay
[16] = molecular target: Cytoplasmic tyrosine-protein kinase BMX (Homo sapiens) (UniProt P51813); assay: Inhibition of human Bmx activity at 10 uM by radiometric assay
[17] = Antiproliferation activity against mouse BA/F3 cells expressing Bcr-abl assessed as cell viability after 48 hrs by MTT assay; assay type: functional, cell-based; details: BaF3, 48 h; method in brief: as §1
[18] = molecular target: RAF proto-oncogene serine/threonine-protein kinase (Homo sapiens) (UniProt P04049); assay: Inhibition of human c-RAF activity at 10 uM by radiometric assay
[19] = molecular target: Mitogen-activated protein kinase 9 (Homo sapiens) (UniProt P45984); assay: Inhibition of human JNK2alpha2 activity at 10 uM by radiometric assay
[20] = Antiproliferative activity against mouse BA/F3 Bcr-abl negative cells expressing FIt3-ITD kinase assessed as proliferation after 48 hrs by MTT assay; assay type: functional, cell-based; details: BaF3, 48 h; method in brief: as §1
[21] = Antiproliferation activity against mouse BA/F3 cells expressing Bcr-abl A337N mutant assessed as cell viability after 48 hrs by MTT assay; assay type: functional, cell-based; details: BaF3, 48 h; method in brief: as §1
[22] = molecular target: Fibroblast growth factor receptor 3 (Homo sapiens) (UniProt P22607); assay: Inhibition of human FGFR3 activity at 10 uM by radiometric assay
[23] = Antiproliferative activity against human SUP-B15 expressing Bcr-abl assessed as proliferation after 48 hrs by MTT assay; assay type: functional; details: SUP-B15, 48 h; method in brief: as §1
[24] = molecular target: Casein kinase II subunit alpha (Homo sapiens) (UniProt P68400); assay: Inhibition of human CK2 activity at 10 uM by radiometric assay
[25] = molecular target: Protein kinase C alpha type (Homo sapiens) (UniProt P17252); assay: Inhibition of human PKCalpha activity at 10 uM by radiometric assay
[26] = molecular target: Vascular endothelial growth factor receptor 2 (Homo sapiens) (UniProt P35968); assay: Inhibition of human KDR activity at 10 uM by radiometric assay
HL-60 = assay: Antiproliferative activity against human HL60 Bcr-abl negative cells assessed as cell viability after 48 hrs by MTT assay; assay type: functional, cell-based; details: HL-60, 48 h; method in brief: as §1
[27] = Antiproliferation activity against mouse BA/F3 cells expressing Bcr-abl A334l mutant assessed as cell viability after 48 hrs by MTT assay; assay type: functional, cell-based; details: BaF3, 48 h, in the assay text read “A344L” for “A334l”; method in brief: as §1
[28] = Antiproliferative activity against mouse 32D cells transfected with p210 cells expressing Bcr-abl assessed as proliferation after 48 hrs by MTT assay; assay type: cell-based
[29] = molecular target: Serine/threonine-protein kinase 3 (Homo sapiens) (UniProt Q13188); details: 10 uM
[30] = molecular target: Platelet-derived growth factor receptor alpha (Homo sapiens) (UniProt P16234); details: 10 uM
[31] = molecular target: MAP kinase-activated protein kinase 2 (Homo sapiens) (UniProt P49137); assay: Inhibition of human MAPKAP-K2 activity at 10 uM by radiometric assay
[32] = molecular target: RAC-alpha serine/threonine-protein kinase (Homo sapiens) (UniProt P31749); assay: Inhibition of human PKBalpha activity at 10 uM by radiometric assay
[33] = molecular target: Tyrosine-protein kinase ZAP-70 (Homo sapiens) (UniProt P43403); assay: Inhibition of human ZAP-70 activity at 10 uM by radiometric assay
[34] = molecular target: Serine/threonine-protein kinase D2 (Homo sapiens) (UniProt Q9BZL6); assay: Inhibition of human PKD2 activity at 10 uM by radiometric assay
[35] = molecular target: Tyrosine-protein kinase CSK (Homo sapiens) (UniProt P41240); assay: Inhibition of human CSK activity at 10 uM by radiometric assay

Sequence of Platelet-derived growth factor receptor beta (Homo sapiens) (P09619 whole entry): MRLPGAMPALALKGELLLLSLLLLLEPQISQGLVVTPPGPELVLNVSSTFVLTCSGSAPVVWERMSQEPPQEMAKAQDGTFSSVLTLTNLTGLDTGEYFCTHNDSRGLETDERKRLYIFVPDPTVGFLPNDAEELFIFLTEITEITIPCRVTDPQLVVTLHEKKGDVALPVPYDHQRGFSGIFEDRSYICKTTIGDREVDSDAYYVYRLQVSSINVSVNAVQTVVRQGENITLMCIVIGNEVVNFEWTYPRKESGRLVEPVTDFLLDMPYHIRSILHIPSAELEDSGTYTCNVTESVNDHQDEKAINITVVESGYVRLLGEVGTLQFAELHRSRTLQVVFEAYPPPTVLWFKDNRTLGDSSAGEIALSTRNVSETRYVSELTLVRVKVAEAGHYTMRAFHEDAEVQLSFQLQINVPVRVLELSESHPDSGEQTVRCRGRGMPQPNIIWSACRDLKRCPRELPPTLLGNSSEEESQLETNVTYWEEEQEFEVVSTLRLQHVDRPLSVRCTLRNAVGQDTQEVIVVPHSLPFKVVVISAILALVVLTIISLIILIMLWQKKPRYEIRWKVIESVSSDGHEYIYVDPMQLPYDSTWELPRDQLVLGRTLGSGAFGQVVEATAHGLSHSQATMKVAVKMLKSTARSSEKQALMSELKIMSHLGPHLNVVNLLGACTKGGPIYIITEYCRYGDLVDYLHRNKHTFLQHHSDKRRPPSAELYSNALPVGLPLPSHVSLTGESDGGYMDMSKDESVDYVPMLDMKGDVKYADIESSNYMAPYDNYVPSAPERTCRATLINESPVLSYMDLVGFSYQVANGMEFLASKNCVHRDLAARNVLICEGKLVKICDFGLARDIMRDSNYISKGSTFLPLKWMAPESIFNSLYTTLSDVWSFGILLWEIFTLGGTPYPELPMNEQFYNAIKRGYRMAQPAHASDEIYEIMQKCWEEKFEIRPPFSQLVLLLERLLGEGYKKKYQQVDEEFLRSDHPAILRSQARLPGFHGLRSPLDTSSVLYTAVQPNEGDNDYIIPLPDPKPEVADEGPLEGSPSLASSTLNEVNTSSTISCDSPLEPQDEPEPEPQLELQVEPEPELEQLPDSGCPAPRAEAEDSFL
Sequence of Tyrosine-protein kinase Fes/Fps (Homo sapiens) (P07332 whole entry): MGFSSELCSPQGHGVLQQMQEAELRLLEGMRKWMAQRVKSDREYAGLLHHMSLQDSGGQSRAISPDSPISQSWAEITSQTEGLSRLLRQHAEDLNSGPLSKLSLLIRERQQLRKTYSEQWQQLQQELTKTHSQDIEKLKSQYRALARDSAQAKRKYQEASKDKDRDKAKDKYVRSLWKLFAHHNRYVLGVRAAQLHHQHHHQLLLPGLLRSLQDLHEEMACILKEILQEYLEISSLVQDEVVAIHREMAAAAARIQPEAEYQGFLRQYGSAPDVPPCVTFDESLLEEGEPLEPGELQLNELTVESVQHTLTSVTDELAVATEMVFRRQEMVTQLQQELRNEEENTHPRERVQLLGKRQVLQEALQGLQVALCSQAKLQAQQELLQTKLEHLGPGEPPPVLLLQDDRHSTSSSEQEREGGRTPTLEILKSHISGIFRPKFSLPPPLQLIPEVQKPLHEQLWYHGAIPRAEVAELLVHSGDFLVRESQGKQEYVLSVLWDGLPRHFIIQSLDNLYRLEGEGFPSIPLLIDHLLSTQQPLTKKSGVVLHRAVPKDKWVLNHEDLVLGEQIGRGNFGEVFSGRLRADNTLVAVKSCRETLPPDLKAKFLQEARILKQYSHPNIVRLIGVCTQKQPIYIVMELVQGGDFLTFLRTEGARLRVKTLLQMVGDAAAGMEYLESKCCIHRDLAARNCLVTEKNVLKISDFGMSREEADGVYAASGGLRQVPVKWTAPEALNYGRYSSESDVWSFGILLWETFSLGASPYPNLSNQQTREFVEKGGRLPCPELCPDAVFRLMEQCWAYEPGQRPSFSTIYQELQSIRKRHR
Sequence of Vascular endothelial growth factor receptor 2 (Homo sapiens) (P35968 whole entry): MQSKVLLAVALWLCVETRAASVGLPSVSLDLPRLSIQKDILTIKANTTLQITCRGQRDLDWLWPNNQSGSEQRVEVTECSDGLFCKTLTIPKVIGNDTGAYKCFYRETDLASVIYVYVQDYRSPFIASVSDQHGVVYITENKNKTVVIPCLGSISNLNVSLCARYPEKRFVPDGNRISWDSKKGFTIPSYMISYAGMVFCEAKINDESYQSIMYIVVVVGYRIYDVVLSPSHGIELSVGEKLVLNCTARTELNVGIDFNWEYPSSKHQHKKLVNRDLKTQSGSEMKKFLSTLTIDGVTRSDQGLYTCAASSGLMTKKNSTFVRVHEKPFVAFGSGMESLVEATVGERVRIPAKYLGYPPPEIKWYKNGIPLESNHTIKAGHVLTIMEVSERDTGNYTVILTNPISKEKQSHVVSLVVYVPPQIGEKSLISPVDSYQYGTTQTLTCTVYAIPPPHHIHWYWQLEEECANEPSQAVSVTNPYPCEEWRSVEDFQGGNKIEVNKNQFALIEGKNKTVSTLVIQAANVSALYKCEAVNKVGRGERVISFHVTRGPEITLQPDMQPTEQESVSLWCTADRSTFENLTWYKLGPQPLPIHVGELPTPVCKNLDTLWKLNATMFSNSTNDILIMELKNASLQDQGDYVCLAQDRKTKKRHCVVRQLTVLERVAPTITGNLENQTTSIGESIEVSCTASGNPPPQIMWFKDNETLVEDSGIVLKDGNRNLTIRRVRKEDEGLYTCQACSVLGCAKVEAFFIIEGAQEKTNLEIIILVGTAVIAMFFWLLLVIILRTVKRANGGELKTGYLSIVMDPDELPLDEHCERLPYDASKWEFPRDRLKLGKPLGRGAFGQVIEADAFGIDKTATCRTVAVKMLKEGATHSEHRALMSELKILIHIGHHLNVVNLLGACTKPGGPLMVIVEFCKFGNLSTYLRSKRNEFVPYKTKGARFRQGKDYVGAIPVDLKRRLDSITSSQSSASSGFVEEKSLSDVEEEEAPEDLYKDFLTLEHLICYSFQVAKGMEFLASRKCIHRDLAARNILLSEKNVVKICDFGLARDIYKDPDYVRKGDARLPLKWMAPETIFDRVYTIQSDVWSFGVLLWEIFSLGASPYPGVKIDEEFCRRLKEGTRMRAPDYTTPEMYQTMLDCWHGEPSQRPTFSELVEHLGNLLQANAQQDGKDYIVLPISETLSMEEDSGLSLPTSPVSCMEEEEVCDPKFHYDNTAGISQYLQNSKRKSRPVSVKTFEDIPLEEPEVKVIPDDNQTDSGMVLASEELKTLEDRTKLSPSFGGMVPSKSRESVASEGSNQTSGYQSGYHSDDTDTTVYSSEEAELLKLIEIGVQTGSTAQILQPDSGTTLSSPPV
Sequence of Platelet-derived growth factor receptor alpha (Homo sapiens) (P16234 whole entry): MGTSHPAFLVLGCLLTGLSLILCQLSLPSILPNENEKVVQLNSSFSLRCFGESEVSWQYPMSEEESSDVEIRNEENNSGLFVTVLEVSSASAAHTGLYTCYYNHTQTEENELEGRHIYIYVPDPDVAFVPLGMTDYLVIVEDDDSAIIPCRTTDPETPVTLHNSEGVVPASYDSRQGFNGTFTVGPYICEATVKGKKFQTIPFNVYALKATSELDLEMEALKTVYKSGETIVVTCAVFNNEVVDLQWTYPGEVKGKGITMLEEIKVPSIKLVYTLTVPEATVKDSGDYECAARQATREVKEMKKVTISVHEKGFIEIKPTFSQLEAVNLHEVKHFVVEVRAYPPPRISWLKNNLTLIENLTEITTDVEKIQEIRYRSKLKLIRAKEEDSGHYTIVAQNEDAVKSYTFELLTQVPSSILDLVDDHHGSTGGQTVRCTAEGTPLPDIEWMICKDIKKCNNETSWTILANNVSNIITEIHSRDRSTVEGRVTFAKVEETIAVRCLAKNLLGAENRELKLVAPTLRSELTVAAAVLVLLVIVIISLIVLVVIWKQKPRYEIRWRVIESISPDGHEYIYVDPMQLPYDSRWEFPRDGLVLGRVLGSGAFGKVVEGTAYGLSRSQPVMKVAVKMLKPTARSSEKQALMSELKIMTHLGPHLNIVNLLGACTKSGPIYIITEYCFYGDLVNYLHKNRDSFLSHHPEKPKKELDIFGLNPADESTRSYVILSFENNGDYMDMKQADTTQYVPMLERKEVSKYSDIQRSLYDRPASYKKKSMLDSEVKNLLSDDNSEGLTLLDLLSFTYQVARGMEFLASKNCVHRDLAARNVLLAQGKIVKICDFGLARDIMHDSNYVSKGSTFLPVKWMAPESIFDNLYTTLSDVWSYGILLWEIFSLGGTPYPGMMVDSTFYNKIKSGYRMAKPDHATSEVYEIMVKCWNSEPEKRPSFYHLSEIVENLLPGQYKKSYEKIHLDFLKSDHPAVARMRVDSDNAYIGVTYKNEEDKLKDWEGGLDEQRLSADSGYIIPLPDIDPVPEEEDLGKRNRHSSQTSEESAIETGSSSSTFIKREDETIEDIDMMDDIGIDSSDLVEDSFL
Sequence of Mitogen-activated protein kinase 1 (Homo sapiens) (P28482 whole entry): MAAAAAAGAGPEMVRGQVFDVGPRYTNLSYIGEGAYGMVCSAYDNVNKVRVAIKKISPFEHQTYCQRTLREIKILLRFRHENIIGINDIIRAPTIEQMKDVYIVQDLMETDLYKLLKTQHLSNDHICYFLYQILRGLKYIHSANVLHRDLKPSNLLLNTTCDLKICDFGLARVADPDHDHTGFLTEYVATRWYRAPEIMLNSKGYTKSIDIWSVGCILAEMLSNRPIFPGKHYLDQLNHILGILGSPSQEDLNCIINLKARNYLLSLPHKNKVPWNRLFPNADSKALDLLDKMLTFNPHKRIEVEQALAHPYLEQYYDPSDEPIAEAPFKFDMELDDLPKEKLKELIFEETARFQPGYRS

| Compound | inhibition [1] | IC50 [2] | inhibition [3] | inhibition [4] | inhibition [5] | IC50 [6] | IC50 [7] | inhibition [8] | inhibition [9] | IC50 (Jurkat) | inhibition [10] | IC50 (K562) | inhibition [11] | IC50 [12] | IC50 [13] | inhibition [14] | inhibition [15] | inhibition [16] | IC50 [17] | inhibition [18] | other results |
| --- | --- | --- | --- | --- | --- | --- | --- | --- | --- | --- | --- | --- | --- | --- | --- | --- | --- | --- | --- | --- | --- |
| NC(=O)c1cccc(-c2cc(Nc3ccc(OC(F)(F)F)cc3)ncn2)c1 | 7% | > 10000 nM | 30% | 19% | 0% | 138 nM | > 10000 nM | 0% | 28% | > 10000 nM | 18% | 273 nM | 26% | > 10000 nM | > 10000 nM | 40% | 39% | 7% | 138 nM | 0% | inhibition [19]: 14%; IC50 [20]: > 10000 nM; IC50 [21]: > 10000 nM; inhibition [22]: 7%; IC50 [23]: 268 nM; inhibition [24]: 0%; inhibition [25]: 0%; inhibition [26]: 23%; IC50 (HL-60): > 10000 nM; IC50 [27]: 2370 nM; IC50 [28]: 187 nM; inhibition [29]: 0%; inhibition [30]: 0%; inhibition [31]: 0%; inhibition [32]: 7%; inhibition [33]: 0%; inhibition [34]: 55%; inhibition [35]: 0% |
| Cc1ccc(NC(=O)c2ccc(CN3CCN(C)CC3)cc2)cc1Nc1nccc(-c2cccnc2)n1 [IMATINIB] | 62% | > 10000 nM | 79% | 16% | 1% | 190 nM | 27 nM | 17% | 17% | > 10000 nM | 43% | 109 nM | 2% | > 10000 nM | > 10000 nM | 4% | 88% | 27% | 190 nM | 89% | inhibition [19]: 10%; IC50 [20]: > 10000 nM; IC50 [21]: 339 nM; inhibition [22]: 27%; IC50 [23]: 111 nM; inhibition [24]: 17%; inhibition [25]: 17%; inhibition [26]: 22%; IC50 (HL-60): > 10000 nM; IC50 [27]: 962 nM; IC50 [28]: 112 nM; inhibition [29]: 15%; inhibition [30]: 89%; inhibition [31]: 19%; inhibition [32]: 46%; inhibition [33]: 29%; inhibition [34]: 11%; inhibition [35]: 2% |
